Test results taken from ChEMBL document CHEMBL4257575, “Discovery of Novel Flavonoid Dimers To Reverse Multidrug Resistance Protein 1 (MRP1, ABCC1) Mediated Drug Resistance in Cancers Using a High Throughput Platform with "Click Chemistry"” (J Med Chem, 2018).

Molecular target: Multidrug resistance-associated protein 1 (Homo sapiens, UniProt P33527)
Assay: Inhibition of MRP1 in human 2008/MRP1 cells assessed as potentiation of doxorubicin-induced cytotoxicity by measuring cell survival at 2 uM after 5 days by MTS assay relative to control
Format: cell-based
Settings: 120 h
Summary of the method: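 2008/MRP1 cells (retroviral human MRP1 transfectant; RPMI 1640, 10% FBS) at 4,000 per well, with 100 nM doxorubicin plus crude, unpurified click products in DMSO: 2 µM in the primary screen, 1 µM in the secondary. Incubated 5 days at 37 °C. MTS/PMS added for 2 h at 37 °C, absorbance read at 490 nm. % survival is relative to wells without DOX or product. Run in triplicate, at least three experiments.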

Chain of Multidrug resistance-associated protein 1 (P33527 whole entry): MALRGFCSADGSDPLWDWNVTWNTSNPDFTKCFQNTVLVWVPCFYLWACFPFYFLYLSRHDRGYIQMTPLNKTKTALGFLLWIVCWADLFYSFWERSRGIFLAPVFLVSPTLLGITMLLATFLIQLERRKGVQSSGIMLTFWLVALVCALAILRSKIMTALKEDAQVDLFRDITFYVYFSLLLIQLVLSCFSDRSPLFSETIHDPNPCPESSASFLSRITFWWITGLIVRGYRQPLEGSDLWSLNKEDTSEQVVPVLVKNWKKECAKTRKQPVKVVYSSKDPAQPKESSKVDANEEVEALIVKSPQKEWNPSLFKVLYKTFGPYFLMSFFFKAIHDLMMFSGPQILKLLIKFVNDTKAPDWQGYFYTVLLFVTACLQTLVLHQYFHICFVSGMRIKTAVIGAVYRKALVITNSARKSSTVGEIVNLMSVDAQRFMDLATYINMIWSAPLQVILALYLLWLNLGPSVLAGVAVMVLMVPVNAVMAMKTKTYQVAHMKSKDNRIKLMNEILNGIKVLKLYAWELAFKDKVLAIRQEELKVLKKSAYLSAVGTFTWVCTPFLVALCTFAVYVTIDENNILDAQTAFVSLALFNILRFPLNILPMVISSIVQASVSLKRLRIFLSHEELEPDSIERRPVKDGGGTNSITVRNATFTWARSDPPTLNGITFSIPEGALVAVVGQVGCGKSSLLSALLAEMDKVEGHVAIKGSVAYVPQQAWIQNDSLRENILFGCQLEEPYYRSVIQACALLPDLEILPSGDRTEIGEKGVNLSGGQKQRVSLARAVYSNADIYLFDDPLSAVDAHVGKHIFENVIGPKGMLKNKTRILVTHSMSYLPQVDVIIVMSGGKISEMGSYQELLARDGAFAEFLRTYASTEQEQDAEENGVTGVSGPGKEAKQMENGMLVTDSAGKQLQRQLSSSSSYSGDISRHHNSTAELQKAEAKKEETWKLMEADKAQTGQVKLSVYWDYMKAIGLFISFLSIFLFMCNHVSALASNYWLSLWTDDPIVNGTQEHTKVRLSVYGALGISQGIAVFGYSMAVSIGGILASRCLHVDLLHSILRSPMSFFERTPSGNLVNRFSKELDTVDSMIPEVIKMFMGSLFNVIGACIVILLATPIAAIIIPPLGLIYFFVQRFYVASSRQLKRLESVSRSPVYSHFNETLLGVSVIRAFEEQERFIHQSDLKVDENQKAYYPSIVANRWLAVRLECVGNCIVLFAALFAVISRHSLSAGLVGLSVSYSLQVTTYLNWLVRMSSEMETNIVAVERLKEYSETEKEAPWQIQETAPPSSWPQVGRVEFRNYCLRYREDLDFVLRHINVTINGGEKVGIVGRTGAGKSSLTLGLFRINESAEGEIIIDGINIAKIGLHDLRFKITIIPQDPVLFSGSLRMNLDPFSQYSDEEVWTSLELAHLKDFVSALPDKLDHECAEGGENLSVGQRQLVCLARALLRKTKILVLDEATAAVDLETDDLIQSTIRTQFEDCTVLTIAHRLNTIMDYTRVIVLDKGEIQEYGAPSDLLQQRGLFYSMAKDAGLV

Row | SMILES | Survival [%]
1 | COc1cccc(COc2c(-c3ccc(OCCOCCn4cc(CN(CCOc5ccc6c(=O)cc(-c7ccccc7)oc6c5)Cc5ccccc5)nn4)cc3)oc3ccccc3c2=O)c1 | 79
2 | O=c1cc(-c2ccccc2)oc2cc(OCCOCCOCCn3cc(CN(Cc4cn(CCOCCOCCOc5ccc6c(=O)cc(-c7ccccc7)oc6c5)nn4)Cc4cn(CCOCCOCCOc5ccc6c(=O)cc(-c7ccccc7)oc6c5)nn4)nn3)ccc12 | 77
3 | COc1cccc(COc2c(-c3ccc(OCCOCCN=[N+]=[N-])cc3)oc3ccccc3c2=O)c1 | 57
4 | Cc1ccc(O)c(C(=O)/C=C/c2ccc(OCCCCc3cn(CCOCCOc4cccc(-c5oc6ccccc6c(=O)c5OCc5ccccc5)c4)nn3)cc2)c1 | 78
5 | O=C(/C=C/c1ccc(OCCCCc2cn(CCOCCOCCOc3ccc(-c4cc(=O)c5cc(F)ccc5o4)cc3)nn2)cc1)c1ccc(F)cc1O | 53
6 | O=c1cc(-c2ccc(OCCCc3cn(CCOCCOc4ccc(-c5cc(=O)c6cc(F)ccc6o5)cc4)nn3)cc2)oc2ccc(F)cc12 | 74
7 | C#CCN1CCN(CC#C)CC1 | 81
8 | COc1cccc(COc2c(-c3ccc(OCCOCCn4cc(CCCCOc5ccc(/C=C/C(=O)c6cc(C)ccc6O)cc5)nn4)cc3)oc3ccccc3c2=O)c1 | 75
9 | O=c1cc(-c2ccccc2)oc2cc(OCCCc3cn(CCOCCOCCOc4ccc5c(=O)cc(-c6ccccc6)oc5c4)nn3)ccc12 | 57
10 | [N-]=[N+]=NCCOCCOCCOc1ccc(-c2cc(=O)c3ccccc3o2)cc1 | 85
11 | O=C(/C=C/c1ccc(OCCCCc2cn(CCOCCOc3ccc(-c4cc(=O)c5cc(F)ccc5o4)cc3)nn2)cc1)c1ccccc1O | 72
12 | COc1cccc(COc2c(-c3ccc(OCCOCCn4cc(CCCCOc5ccc(/C=C/C(=O)c6ccc(F)cc6O)cc5)nn4)cc3)oc3ccccc3c2=O)c1 | 75
13 | O=c1[nH]c(-c2ccc(OCCCc3cn(CCOCCOCCOc4ccc(-c5oc6ccccc6c(=O)c5OCc5ccccc5)cc4)nn3)cc2)nc2ccccc12 | 68
14 | O=c1cc(-c2ccccc2)oc2cc(OCCN(Cc3ccccc3)Cc3cn(CCOCCOCCOc4ccc(-c5oc6ccccc6c(=O)c5OCc5ccccc5)cc4)nn3)ccc12 | 65
15 | O=c1cc(-c2ccc(OCCCc3cn(CCOCCOCCOc4ccc(-c5cc(=O)c6cc(F)ccc6o5)cc4)nn3)cc2)oc2ccc(F)cc12 | 76
16 | Cc1ccc2oc(-c3ccc(OCCOCCOCCn4cc(CCCOc5ccc6c(=O)cc(-c7ccccc7)oc6c5)nn4)cc3)cc(=O)c2c1 | 55
17 | Cc1ccc(C(=O)/C=C/c2ccc(OCCCCc3cn(CCOCCOCCOc4ccc(-c5cc(=O)c6cc(C)ccc6o5)cc4)nn3)cc2)c(O)c1 | 61
18 | O=c1cc(-c2ccc(OCCOCCOCCn3cc(CNc4ccccc4)nn3)cc2)oc2ccc(F)cc12 | 90
19 | O=c1cc(-c2ccccc2)oc2cc(OCCOCCn3cc(CNc4ccccc4)nn3)ccc12 | 88
20 | O=c1[nH]c(-c2ccc(OCCCc3cn(CCOCCOc4ccc(-c5cc(=O)c6ccccc6o5)cc4)nn3)cc2)nc2ccccc12 | 58
21 | C#CCCCCOc1ccc(C=O)cc1 | 86

Row | SMILES | Survival [%]
22 | O=c1cc(-c2ccc(OCCOCCOCCn3cc(-c4ccc(-c5cn(CCOCCOCCOc6ccc(-c7cc(=O)c8ccccc8o7)cc6)nn5)cc4)nn3)cc2)oc2ccccc12 | 83
23 | Cc1ccc(C(=O)/C=C/c2ccc(OCCCCc3cn(CCOc4cccc5c(=O)cc(-c6ccccc6)oc45)nn3)cc2)c(O)c1 | 75
24 | O=c1cc(-c2ccccc2)oc2cc(OCCOCCn3cc(CN(Cc4cn(CCOCCOc5ccc6oc(-c7ccccc7)cc(=O)c6c5)nn4)Cc4cn(CCOCCOc5ccc6oc(-c7ccccc7)cc(=O)c6c5)nn4)nn3)ccc12 | 83
25 | O=c1cc(-c2ccc(OCCOCCn3cc(CN4CCN(Cc5cn(CCOCCOc6ccc(-c7cc(=O)c8cc(F)ccc8o7)cc6)nn5)CC4)nn3)cc2)oc2ccc(F)cc12 | 86
26 | C#CCCCOc1ccc(-c2nc3ccccc3c(=O)[nH]2)cc1 | 86
27 | O=c1cc(-c2ccc(OCCCc3cn(CCOCCOc4cccc(-c5oc6ccccc6c(=O)c5OCc5ccccc5)c4)nn3)cc2)oc2ccccc12 | 54
28 | CN(CCN(C)Cc1cn(CCOCCOCCOc2ccc3c(=O)cc(-c4ccccc4)oc3c2)nn1)Cc1cn(CCOCCOCCOc2ccc3c(=O)cc(-c4ccccc4)oc3c2)nn1 | 88
29 | O=c1c(OCc2ccccc2)c(-c2ccc(OCCOCCOCCn3cc(-c4ccc(-c5cn(CCOCCOCCOc6ccc(-c7oc8ccccc8c(=O)c7OCc7ccccc7)cc6)nn5)cc4)nn3)cc2)oc2ccccc12 | 86
30 | COCOc1cc(OCc2ccccc2)c2c(=O)cc(-c3ccc(OCCCc4cn(CCOCCOCCOc5ccc(-c6cc(=O)c7cc(C)ccc7o6)cc5)nn4)cc3)oc2c1 | 53
31 | O=C(/C=C/c1ccc(OCCCCc2cn(CCOCCOCCOc3ccc(-c4oc5ccccc5c(=O)c4OCc4ccccc4)cc3)nn2)cc1)c1ccc(F)cc1O | 68
32 | O=c1cc(-c2ccc(OCCCc3cn(CCOCCOCCOc4ccc5c(=O)cc(-c6ccccc6)oc5c4)nn3)cc2)oc2cc(F)ccc12 | 52
33 | Cc1ccc(O)c(C(=O)/C=C/c2ccc(OCCCCc3cn(CCOCCOCCOc4ccc5c(=O)cc(-c6ccccc6)oc5c4)nn3)cc2)c1 | 84
34 | COc1cccc(COc2c(-c3ccc(OCCCCc4cn(CCOCCOc5ccc(-c6oc7ccccc7c(=O)c6OCc6cccc(OC)c6)cc5)nn4)cc3)oc3ccccc3c2=O)c1 | 57
35 | O=c1cc(-c2ccc(OCCOCCn3cc(CN4CCN(Cc5cn(CCOCCOc6ccc(-c7cc(=O)c8ccccc8o7)cc6)nn5)CC4)nn3)cc2)oc2ccccc12 | 116
36 | O=C(/C=C/c1ccc(OCCCCc2cn(CCOCCOCCOc3ccc(-c4cc(=O)c5ccccc5o4)cc3)nn2)cc1)c1ccccc1O | 65
37 | O=c1cc(-c2ccc(OCCOCCn3cc(-c4cccc(-c5cn(CCOCCOc6ccc(-c7cc(=O)c8ccccc8o7)cc6)nn5)c4)nn3)cc2)oc2ccccc12 | 79
38 | O=c1c(OCc2ccccc2)c(-c2cccc(OCCOCCn3cc(CNc4ccccc4)nn3)c2)oc2ccccc12 | 92
39 | O=C(/C=C/c1ccc(OCCCCc2cn(CCOCCOc3cccc(-c4oc5ccccc5c(=O)c4OCc4ccccc4)c3)nn2)cc1)c1ccc(F)cc1O | 68
40 | O=C(/C=C/c1ccc(OCCCCc2cn(CCOCCOCCOc3ccc4c(=O)cc(-c5ccccc5)oc4c3)nn2)cc1)c1ccc(F)cc1O | 67
41 | O=C(/C=C/c1ccc(OCCCCc2cn(CCOc3cccc4c(=O)cc(-c5ccccc5)oc34)nn2)cc1)c1ccccc1O | 85
42 | O=c1c(OCc2ccccc2)c(-c2ccc(OCCOCCOCCn3cc(-c4cccc(-c5cn(CCOCCOCCOc6ccc(-c7oc8ccccc8c(=O)c7OCc7ccccc7)cc6)nn5)c4)nn3)cc2)oc2ccccc12 | 80

Row | SMILES | Survival [%]
43 | Cc1ccc2oc(-c3ccc(OCCOCCOCCn4cc(CCCOc5ccc(-c6cc(=O)c7ccccc7o6)cc5)nn4)cc3)cc(=O)c2c1 | 51
44 | CN(CCN(C)Cc1cn(CCOCCOc2ccc(-c3oc4ccccc4c(=O)c3OCc3ccccc3)cc2)nn1)Cc1cn(CCOCCOc2ccc(-c3oc4ccccc4c(=O)c3OCc3ccccc3)cc2)nn1 | 76
45 | C#CCCCOc1ccc2c(=O)cc(-c3ccccc3)oc2c1 | 85
46 | O=c1cc(-c2ccc(OCCCc3cn(CCOCCOCCOc4ccc(-c5oc6ccccc6c(=O)c5OCc5ccccc5)cc4)nn3)cc2)oc2ccc(F)cc12 | 75
47 | CCc1ccc(O)c(C(=O)/C=C/c2ccc(OCCCCc3cn(CCOCCOCCOc4ccc(-c5cc(=O)c6cc(C)ccc6o5)cc4)nn3)cc2)c1 | 63
48 | COc1cccc(COc2c(-c3ccc(OCCOCCn4cc(CCN5C(=O)c6ccccc6C5=O)nn4)cc3)oc3ccccc3c2=O)c1 | 75
49 | O=c1cc(-c2ccccc2)oc2cc(OCCCc3cn(CCOCCOc4ccc(-c5cc(=O)c6cc(F)ccc6o5)cc4)nn3)ccc12 | 55
50 | O=C(/C=C/c1ccc(OCCCCc2cn(CCOCCOCCOc3ccc4c(=O)cc(-c5ccccc5)oc4c3)nn2)cc1)c1ccccc1O | 72
51 | Cc1ccc(O)c(C(=O)/C=C/c2ccc(OCCCCc3cn(CCOCCOCCOc4ccc(-c5cc(=O)c6ccccc6o5)cc4)nn3)cc2)c1 | 70
52 | Cc1ccc2oc(-c3ccc(OCCOCCOCCn4cc(CCN5C(=O)c6ccccc6C5=O)nn4)cc3)cc(=O)c2c1 | 81
53 | O=c1[nH]c(-c2ccc(OCCCc3cn(CCOCCOCCOc4ccc5c(=O)cc(-c6ccccc6)oc5c4)nn3)cc2)nc2ccccc12 | 60
54 | O=C(/C=C/c1ccc(OCCCCc2cn(CCOCCOc3ccc(-c4cc(=O)c5cc(F)ccc5o4)cc3)nn2)cc1)c1ccc(F)cc1O | 70
55 | COc1cccc(COc2c(-c3ccc(OCCCCc4cn(CCOCCOc5ccc(-c6oc7ccccc7c(=O)c6OCc6ccccc6)cc5)nn4)cc3)oc3ccccc3c2=O)c1 | 68
56 | O=c1[nH]c(-c2ccc(OCCCc3cn(CCOCCOc4ccc(-c5cc(=O)c6cc(F)ccc6o5)cc4)nn3)cc2)nc2ccccc12 | 76
57 | Cc1ccc(O)c(C(=O)/C=C/c2ccc(OCCCCc3cn(CCOCCOc4ccc(-c5cc(=O)c6cc(F)ccc6o5)cc4)nn3)cc2)c1 | 82
58 | [N-]=[N+]=NCCOCCOCCOc1ccc2c(=O)cc(-c3ccccc3)oc2c1 | 90
59 | O=c1cc(-c2ccccc2)oc2cc(OCCCCc3cn(CCOCCOc4ccc(-c5oc6ccccc6c(=O)c5OCc5ccccc5)cc4)nn3)ccc12 | 79
60 | O=c1cc(-c2ccccc2)oc2cc(OCCn3cc(-c4ccc(-c5cn(CCOc6ccc7occ(-c8ccccc8)c(=O)c7c6)nn5)cc4)nn3)ccc12 | 87
61 | COCOc1cc(OCc2ccccc2)c2c(=O)cc(-c3ccc(OCCCc4cn(CCOCCOCCOc5ccc(-c6oc7ccccc7c(=O)c6OCc6ccccc6)cc5)nn4)cc3)oc2c1 | 89
